Measurements: ChEMBL document CHEMBL1152818, “Structural bioinformatics-based design of selective, irreversible kinase inhibitors” (Science, 2005)
Values belong to the compound of their own block, whether it stands above or below them. Active and inactive are the calls of the source. The calls are words filed in the database; no cut-off is given here.

Key:
[1] = molecular target: Ribosomal protein S6 kinase alpha-3 (Homo sapiens, UniProt P51812, T493M); assay: Inhibition of RSK2 C-terminal kinase domain T493M mutant expressed in Escherichia coli preincubated for 30 mins
In short: (§1)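 His6-tagged RSK2 CTDs (WT or mutant) expressed in E. coli, activated with bacterially expressed His6-ERK2 plus ATP. Enzyme at 1 nM pretreated with inhibitor for 30 min, then assayed with 0.1 mM ATP and 0.1 mM "CTD-tide" peptide substrate.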

[2] = molecular target: T1, Ribosomal protein S6 kinase alpha-3 (Homo sapiens, UniProt P51812); assay: Inhibition of RSK2 C-terminal kinase domain expressed in Escherichia coli preincubated for 30 mins; in short: as §1
[3] = molecular target: Ribosomal protein S6 kinase alpha-3 (Homo sapiens, UniProt P51812, C436V); assay: Inhibition of RSK2 C-terminal kinase domain C436V mutant expressed in Escherichia coli preincubated for 30 mins; in short: as §1
[4] = molecular target: T1, Ribosomal protein S6 kinase alpha-3; assay: Binding affinity to RSK2 in HEK293 cells assessed as protein labeling at 1 µM preincubated for 1 hr by immunodepletion method
[5] = molecular target: Ribosomal protein S6 kinase alpha-1 (Homo sapiens) (UniProt Q15418); assay: Binding affinity to RSK1 in HEK293 cells assessed as protein labeling at 1 µM preincubated for 1 hr by enhanced chemiluminescence detection
[6] = molecular target: T1, Ribosomal protein S6 kinase alpha-3; assay: Binding affinity to RSK2 in HEK293 cells assessed as protein labeling at 1 µM preincubated for 1 hr by enhanced chemiluminescence detection
[7] = molecular target: Ribosomal protein S6 kinase alpha-1 (Homo sapiens) (UniProt Q15418); assay: Binding affinity to RSK1 in HEK293 cells assessed as protein labeling at 1 µM preincubated for 1 hr by immunodepletion method
[8] = molecular target: T1, Ribosomal protein S6 kinase alpha-3; assay: Binding affinity to wild type RSK2 at 1 uM preincubated for 1 hr by denaturing gel electrophoresis and Western blot
In short: (§2)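 His6-tagged RSK2 C-terminal kinase domains (WT or mutant) exposed to 1 μM biotin-fmk for 1 hour in the presence of His6-ERK2. Proteins resolved by SDS-PAGE. Western blot probed with streptavidin-HRP for covalent label and anti-His6 for total protein.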

[9] = tested on: Ribosomal protein S6 kinase alpha-3 (Homo sapiens), P51812 [T493M]; assay: Binding affinity to RSK2 T493M mutant at 1 uM preincubated for 1 hr by denaturing gel electrophoresis and Western blot; in short: as §2
[10] = tested on: Ribosomal protein S6 kinase alpha-3 (Homo sapiens), P51812 [C436V]; assay: Binding affinity to RSK2 C436V mutant at 1 uM preincubated for 1 hr by denaturing gel electrophoresis and Western blot; in short: as §2
NIH3T3 [11] = assay: Reversion of Rous sarcoma virus wild type V-src-dependent cell morphology in mouse NIH-3T3 cells assessed as cells acquiring actin stress fibres at 1 uM after 16 hrs by phalloidin-FITC and DAPI staining; assay type: cell-based
[12] = molecular target: Tyrosine-protein kinase Fyn (Homo sapiens, UniProt P06241, V285C); assay: Inhibition of FYN Val285Cys mutant expressed in Escherichia coli
[13] = tested on: Tyrosine-protein kinase transforming protein Src (Avian leukosis virus RSA (RSV-SRA) (Rous sarcoma virus (strainSchmidt-Ruppin A))), P00524 [V281C]; assay: Reversion of Rous sarcoma virus V-src V281C mutant-dependent cell morphology in mouse NIH-3T3 cells assessed as cells acquiring actin stress fibres at 1 uM after 16 hrs by phalloidin-FITC and DAPI staining; assay type: cell-based; conditions: NIH3T3
[14] = tested on: Tyrosine-protein kinase transforming protein Src (Avian leukosis virus RSA (RSV-SRA) (Rous sarcoma virus (strainSchmidt-Ruppin A))), P00524 [V281C]; assay: Inhibition of Rous sarcoma virus V-src V281C mutant expressed in mouse NIH-3T3 cells assessed as reduction in steady-state phosphotyrosine level preincubated for 1 hr by Western blot; assay type: cell-based; conditions: NIH3T3
NIH3T3 [15] = assay: Inhibition of Rous sarcoma virus wild type V-src expressed in mouse NIH-3T3 cells assessed as reduction in steady-state phosphotyrosine level preincubated for 1 hr by Western blot; assay type: cell-based
NIH3T3 [16] = assay: Inhibition of PMA-stimulated histone H3 phosphorylation in mouse NIH-3T3 cells at 10 uM by SDS page and Western blot; assay type: functional, cell-based
COS-7 [17] = assay: Inhibition of EGF-stimulated ERK2 phosphorylation in serum starved african green monkey COS7 cells at 10 µM by Western blot; conditions: Chlorocebus aethiops
[18] = tested on: Ribosomal protein S6 kinase alpha-5 (Homo sapiens), O75582 [M498T]; assay: Inhibition of MSK1 M498T mutant phosphorylation expressed in serum starved african green monkey COS7 cells by Western blot; assay type: cell-based; conditions: COS-7
In short: (§3)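 COS-7 cells transfected with HA-tagged WT or M498T MSK1. Lysed in Laemmli buffer. Western blots probed for phospho-Ser386 RSK (MSK1 autophosphorylation), HA epitope and phospho-Ser10 histone H3.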

[19] = Inhibition of EGF-stimulated RSK2 Ser386 autophosphorylation in serum starved african green monkey COS7 cells by immunoprecipitation and Western blot; assay type: cell-based, Chlorocebus aethiops; conditions: cos-7
In short: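 COS-7 cells serum-deprived 20 h, exposed to a range of inhibitor concentrations, then stimulated with EGF (1 ng/mL) for 10 min. Endogenous RSK2 immunoprecipitated and blotted for phospho-Ser386 and total RSK2. EC50 taken from the concentration series.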

[20] = molecular target: Ribosomal protein S6 kinase alpha-5 (Homo sapiens) (UniProt O75582); assay: Inhibition of MSK1-mediated histone H3 Ser10 phosphorylation expressed in serum starved african green monkey COS7 cells by Western blot; assay type: cell-based; conditions: COS-7; in short: as §3
COS-7 [21] = assay: Inhibition of EGF-stimulated ERK1 phosphorylation in serum starved african green monkey COS7 cells at 10 µM by Western blot; conditions: Chlorocebus aethiops

T1 sequence (P51812 whole entry, the tested form may be a part): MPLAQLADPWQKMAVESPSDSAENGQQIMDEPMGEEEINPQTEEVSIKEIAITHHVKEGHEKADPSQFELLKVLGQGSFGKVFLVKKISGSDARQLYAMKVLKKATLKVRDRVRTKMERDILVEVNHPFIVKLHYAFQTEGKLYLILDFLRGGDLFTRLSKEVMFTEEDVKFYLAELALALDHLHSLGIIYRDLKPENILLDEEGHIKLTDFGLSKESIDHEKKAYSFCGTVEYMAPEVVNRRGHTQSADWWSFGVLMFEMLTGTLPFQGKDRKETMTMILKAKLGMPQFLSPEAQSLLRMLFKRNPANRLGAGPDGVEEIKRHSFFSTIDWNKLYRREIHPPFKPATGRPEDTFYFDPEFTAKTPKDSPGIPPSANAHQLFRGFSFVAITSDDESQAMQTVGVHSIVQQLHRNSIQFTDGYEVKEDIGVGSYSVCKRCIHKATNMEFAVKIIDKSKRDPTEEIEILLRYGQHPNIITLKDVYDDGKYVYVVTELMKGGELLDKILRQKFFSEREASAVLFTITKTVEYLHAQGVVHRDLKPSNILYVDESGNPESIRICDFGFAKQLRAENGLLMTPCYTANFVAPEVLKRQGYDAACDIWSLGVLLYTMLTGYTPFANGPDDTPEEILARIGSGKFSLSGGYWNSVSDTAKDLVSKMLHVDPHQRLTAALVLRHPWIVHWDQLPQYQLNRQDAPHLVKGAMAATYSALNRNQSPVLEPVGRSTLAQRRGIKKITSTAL
Chain of Tyrosine-protein kinase Fyn (P06241 2-537 V285C limits assumed): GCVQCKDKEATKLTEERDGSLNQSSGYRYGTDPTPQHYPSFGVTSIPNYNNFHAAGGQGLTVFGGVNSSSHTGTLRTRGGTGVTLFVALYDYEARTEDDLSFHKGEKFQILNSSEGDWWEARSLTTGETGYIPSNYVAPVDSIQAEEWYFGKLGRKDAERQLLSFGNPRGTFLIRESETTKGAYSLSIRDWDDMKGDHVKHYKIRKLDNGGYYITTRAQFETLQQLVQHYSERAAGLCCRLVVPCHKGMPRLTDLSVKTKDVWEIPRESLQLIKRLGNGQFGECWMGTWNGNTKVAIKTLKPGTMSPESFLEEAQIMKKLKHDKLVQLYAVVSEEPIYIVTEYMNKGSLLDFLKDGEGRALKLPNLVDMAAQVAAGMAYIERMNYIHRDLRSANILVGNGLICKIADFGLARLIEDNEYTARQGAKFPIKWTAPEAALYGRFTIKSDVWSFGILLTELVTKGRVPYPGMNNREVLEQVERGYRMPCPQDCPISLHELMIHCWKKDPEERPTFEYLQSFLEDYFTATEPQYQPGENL
Chain of Ribosomal protein S6 kinase alpha-1 (Homo sapiens) (Q15418 whole entry): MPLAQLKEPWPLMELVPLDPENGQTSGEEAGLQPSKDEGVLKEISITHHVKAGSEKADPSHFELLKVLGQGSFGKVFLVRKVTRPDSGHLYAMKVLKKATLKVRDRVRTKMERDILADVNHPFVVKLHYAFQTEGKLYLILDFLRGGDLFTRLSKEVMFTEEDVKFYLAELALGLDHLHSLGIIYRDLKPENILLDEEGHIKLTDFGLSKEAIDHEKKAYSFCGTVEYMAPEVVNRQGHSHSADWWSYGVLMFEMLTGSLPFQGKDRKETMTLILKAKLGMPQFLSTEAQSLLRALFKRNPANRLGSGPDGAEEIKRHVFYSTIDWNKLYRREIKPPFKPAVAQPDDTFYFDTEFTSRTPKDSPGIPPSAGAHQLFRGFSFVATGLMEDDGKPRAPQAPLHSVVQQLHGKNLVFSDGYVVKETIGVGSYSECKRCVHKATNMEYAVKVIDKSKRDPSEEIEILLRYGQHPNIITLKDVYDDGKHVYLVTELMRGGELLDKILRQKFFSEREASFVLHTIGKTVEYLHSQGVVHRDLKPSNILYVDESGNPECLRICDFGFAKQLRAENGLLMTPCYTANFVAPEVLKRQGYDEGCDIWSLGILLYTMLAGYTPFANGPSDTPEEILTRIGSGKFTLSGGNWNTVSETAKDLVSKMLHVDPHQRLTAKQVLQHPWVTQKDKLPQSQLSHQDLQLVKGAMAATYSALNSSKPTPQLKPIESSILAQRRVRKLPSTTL
Chain of Ribosomal protein S6 kinase alpha-5 (Homo sapiens) (O75582 whole entry, looked up): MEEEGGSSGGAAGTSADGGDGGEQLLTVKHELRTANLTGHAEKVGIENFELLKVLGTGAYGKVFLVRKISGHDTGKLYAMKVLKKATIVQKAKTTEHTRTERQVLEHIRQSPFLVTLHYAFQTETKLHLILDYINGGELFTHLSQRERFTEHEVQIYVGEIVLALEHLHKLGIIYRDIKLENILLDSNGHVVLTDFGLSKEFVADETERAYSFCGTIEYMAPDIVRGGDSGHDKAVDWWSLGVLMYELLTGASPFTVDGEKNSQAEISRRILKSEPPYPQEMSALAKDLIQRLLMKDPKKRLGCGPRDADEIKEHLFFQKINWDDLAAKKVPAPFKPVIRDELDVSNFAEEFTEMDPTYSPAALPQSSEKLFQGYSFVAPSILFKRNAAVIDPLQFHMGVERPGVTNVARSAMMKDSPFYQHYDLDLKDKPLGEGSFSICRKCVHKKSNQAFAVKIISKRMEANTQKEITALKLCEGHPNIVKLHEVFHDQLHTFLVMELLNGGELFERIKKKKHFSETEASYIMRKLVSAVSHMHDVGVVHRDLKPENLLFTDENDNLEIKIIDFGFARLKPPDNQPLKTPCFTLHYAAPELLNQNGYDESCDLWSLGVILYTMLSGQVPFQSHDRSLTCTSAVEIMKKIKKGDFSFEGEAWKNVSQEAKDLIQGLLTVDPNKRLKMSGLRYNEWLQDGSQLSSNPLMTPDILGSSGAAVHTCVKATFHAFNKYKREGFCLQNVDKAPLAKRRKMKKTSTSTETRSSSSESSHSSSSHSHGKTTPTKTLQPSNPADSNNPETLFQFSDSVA
Chain of Ribosomal protein S6 kinase alpha-5 (Homo sapiens), O75582 [M498T] (O75582 whole entry M498T): as the sequence (O75582 whole entry, looked up) above, with M498T counted along it
Chain of Ribosomal protein S6 kinase alpha-3 (Homo sapiens), P51812 [C436V] (P51812 whole entry C436V): as the sequence (P51812 whole entry, the tested form may be a part) above, with C436V counted along it
Chain of Ribosomal protein S6 kinase alpha-3 (Homo sapiens, UniProt P51812, C436V) (P51812 whole entry C436V, the tested form may be a part): as the sequence (P51812 whole entry, the tested form may be a part) above, with C436V counted along it
Chain of Ribosomal protein S6 kinase alpha-3 (Homo sapiens, UniProt P51812, T493M) (P51812 whole entry T493M, the tested form may be a part): as the sequence (P51812 whole entry, the tested form may be a part) above, with T493M counted along it
Chain of Ribosomal protein S6 kinase alpha-3 (Homo sapiens), P51812 [T493M] (P51812 whole entry T493M): as the sequence (P51812 whole entry, the tested form may be a part) above, with T493M counted along it

- IC50 [1]: > 30000 nM
- IC50 [2]: 1200 nM
- IC50 [3]: 430 nM
SMILES: Cc1ccc(-c2cn(CCCO)c3ncnc(N)c23)cc1

- Activity [4]: Active
- Activity [5]: Active
- Activity [6]: Active
- Activity [7]: Active
- Activity [8]: Active
- Activity [9]: inactive
- Activity [10]: inactive
SMILES: Cc1ccc(-c2c(C(=O)CF)n(CCCOC(=O)NCCCCNC(=O)CCCC[C@@H]3SC[C@H]4NC(=O)N[C@@H]34)c3ncnc(N)c23)cc1

SMILES: Cc1ccc(-c2c(C(=O)CCl)n(CCCO)c3ncnc(N)c23)cc1
- Activity (NIH3T3 [11]): 75%
- IC50 [12]: 100 nM
- Activity [13]: 2%
- Activity [14]: Active
- Activity (NIH3T3 [15]): inactive

- IC50 [12]: 1 nM
- Activity [18]: Active
- EC50 [19]: 200 nM
- Activity [20]: inactive
SMILES: Cc1ccc(-c2c(C(=O)CF)n(CCCO)c3ncnc(N)c23)cc1
- Activity (NIH3T3 [16]): inactive
- Activity (COS-7 [17]): inactive
- Activity (COS-7 [21]): inactive
